Consider six compounds from ChEMBL document CHEMBL1153096, “Properly substituted 1,4-dioxane nucleus favours the selective M3 muscarinic receptor activation” (Bioorg Med Chem, 2009).

Active and inactive are the calls of the source. The rule behind the calls is not given here. Bounds are passed on as bounds.

The target in test [1] is T1, Muscarinic acetylcholine receptor M1 (Homo sapiens, UniProt P11229).
T1 sequence (P11229 whole entry): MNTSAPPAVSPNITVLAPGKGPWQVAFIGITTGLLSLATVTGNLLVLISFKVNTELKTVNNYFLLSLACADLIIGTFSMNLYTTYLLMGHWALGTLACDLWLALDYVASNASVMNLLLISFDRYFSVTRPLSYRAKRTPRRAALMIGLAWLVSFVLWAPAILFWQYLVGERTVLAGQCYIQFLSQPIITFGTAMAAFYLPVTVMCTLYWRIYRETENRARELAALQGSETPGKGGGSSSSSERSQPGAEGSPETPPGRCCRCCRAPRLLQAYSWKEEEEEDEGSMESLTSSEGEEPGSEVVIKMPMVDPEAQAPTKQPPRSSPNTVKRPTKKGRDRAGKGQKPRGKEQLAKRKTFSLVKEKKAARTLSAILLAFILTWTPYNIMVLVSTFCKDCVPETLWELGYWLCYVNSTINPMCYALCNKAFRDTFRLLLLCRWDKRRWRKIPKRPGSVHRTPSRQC
Description: Displacement of [3H]NMS from human muscarinic M1 receptor expressed in CHO cells by microplate scintillation counting. The class given is cell-based. (Loss of bound radioactivity is the signal in a displacement assay; it reports binding, not function.)

The target of test [2] is T2, Muscarinic acetylcholine receptor M2 (Homo sapiens, UniProt P08172).
T2 sequence (P08172 whole entry): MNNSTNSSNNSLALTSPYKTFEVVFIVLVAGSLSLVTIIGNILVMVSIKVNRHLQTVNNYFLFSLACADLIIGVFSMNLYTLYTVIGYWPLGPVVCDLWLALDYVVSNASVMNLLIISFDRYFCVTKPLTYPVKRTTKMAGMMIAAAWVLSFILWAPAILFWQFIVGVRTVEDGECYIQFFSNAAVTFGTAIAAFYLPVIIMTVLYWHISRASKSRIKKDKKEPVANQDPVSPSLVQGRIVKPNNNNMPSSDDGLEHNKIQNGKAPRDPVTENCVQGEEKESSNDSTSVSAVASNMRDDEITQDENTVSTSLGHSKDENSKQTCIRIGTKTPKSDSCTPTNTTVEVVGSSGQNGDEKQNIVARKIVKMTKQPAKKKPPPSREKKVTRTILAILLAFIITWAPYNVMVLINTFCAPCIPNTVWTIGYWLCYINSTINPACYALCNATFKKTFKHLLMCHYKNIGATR
Put plainly: Displacement of [3H]NMS from human muscarinic M2 receptor expressed in CHO cells by microplate scintillation counting. The class given is cell-based.

Test [3] has as its target Muscarinic acetylcholine receptor M3 (Homo sapiens, UniProt P20309). Description: Displacement of [3H]NMS from human muscarinic M3 receptor expressed in CHO cells by microplate scintillation counting. Format: cell-based.
The target of test [4] is T3, Muscarinic acetylcholine receptor M4 (Homo sapiens, UniProt P08173).
T3 sequence (P08173 whole entry): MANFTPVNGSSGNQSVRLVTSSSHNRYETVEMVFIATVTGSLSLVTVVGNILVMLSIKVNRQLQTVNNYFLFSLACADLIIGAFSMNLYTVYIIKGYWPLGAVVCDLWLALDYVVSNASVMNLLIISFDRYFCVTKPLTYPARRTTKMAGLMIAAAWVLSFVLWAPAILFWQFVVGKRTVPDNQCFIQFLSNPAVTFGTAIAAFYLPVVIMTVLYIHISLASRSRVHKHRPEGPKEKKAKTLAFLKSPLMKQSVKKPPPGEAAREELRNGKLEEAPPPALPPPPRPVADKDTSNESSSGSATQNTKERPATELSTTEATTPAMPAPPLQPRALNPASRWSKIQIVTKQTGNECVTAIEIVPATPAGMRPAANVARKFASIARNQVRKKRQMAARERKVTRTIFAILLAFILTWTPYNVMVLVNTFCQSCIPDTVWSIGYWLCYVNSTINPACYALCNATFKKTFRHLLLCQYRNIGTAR
Put plainly: Displacement of [3H]NMS from human muscarinic M4 receptor expressed in CHO cells by microplate scintillation counting. Format: cell-based.

The target of test [5] is T4, Muscarinic acetylcholine receptor M5 (Homo sapiens, UniProt P08912).
T4 sequence (P08912 whole entry): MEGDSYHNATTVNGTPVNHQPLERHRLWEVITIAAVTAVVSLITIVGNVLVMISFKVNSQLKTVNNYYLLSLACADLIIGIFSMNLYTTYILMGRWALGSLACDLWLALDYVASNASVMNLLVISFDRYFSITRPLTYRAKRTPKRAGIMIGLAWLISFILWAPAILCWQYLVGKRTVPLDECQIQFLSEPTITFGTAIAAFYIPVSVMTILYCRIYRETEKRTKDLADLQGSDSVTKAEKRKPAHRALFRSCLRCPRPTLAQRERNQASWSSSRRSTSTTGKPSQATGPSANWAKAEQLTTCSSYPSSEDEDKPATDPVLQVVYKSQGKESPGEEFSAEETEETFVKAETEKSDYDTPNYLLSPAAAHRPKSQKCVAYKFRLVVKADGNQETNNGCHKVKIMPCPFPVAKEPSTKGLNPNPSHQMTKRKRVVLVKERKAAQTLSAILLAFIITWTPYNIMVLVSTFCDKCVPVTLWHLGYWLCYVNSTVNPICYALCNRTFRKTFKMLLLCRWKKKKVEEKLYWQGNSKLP
Put plainly: Displacement of [3H]NMS from human muscarinic M5 receptor expressed in CHO cells by microplate scintillation counting. Format: cell-based.

For test [6], the species on record is Oryctolagus cuniculus. Put plainly: Intrinsic activity at muscarinic M1 receptor in New Zealand White rabbit vas deferens assessed as inhibition of electrically-stimulated muscle contraction relative to McN-A-343. The class given is tissue-based. The method in brief: (§1)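 Prostatic portion of male-free-listed New Zealand white rabbit (3.0-3.5 kg, fasted 24 h) vas deferens in modified Krebs, 31 °C, 95% O2-5% CO2; 45 min stabilisation, field stimulation 2 Hz, 5 ms, 5 V; isometric recording. Cumulative concentration-response curves; pD2 by linear regression; intrinsic activity as fraction of McN-A-343 maximum; means ± SEM of four to six experiments.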

Test [7] is described as follows: Antagonist activity at muscarinic M1 receptor in New Zealand White rabbit vas deferens assessed as effect on muscle contraction. The class given is functional, Oryctolagus cuniculus.
For test [8], the target named is Muscarinic acetylcholine receptor M3 (Cavia porcellus) (UniProt Q8VH26). Put plainly: Intrinsic activity at muscarinic M3 receptor in guinea pig ileum assessed as inhibition of electrically-stimulated muscle contraction relative to bathanecol. Format: tissue-based. The method in brief:
(§2)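 Male guinea pig (250-350 g, fasted 24 h) ileal segments 2-3 cm, 1.0 g tension, 37 °C, Krebs-Henseleit with carbogen; 45 min equilibration, isometric contractions. Cumulative agonist concentration-response curves; pD2 by linear regression; intrinsic activity relative to bethanechol maximum; means ± SEM of four to six experiments.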

Test [9] is filed under the species Cavia porcellus. Put plainly: Intrinsic activity at muscarinic M2 receptor in guinea pig atrium assessed as inhibition of electrically-stimulated muscle contraction relative to bathanecol. Format: tissue-based. To be noted: Cardiac atrium.
The nature of test [10]: Agonist activity at muscarinic M2 receptor in guinea pig atrium assessed as inhibition of electrically-stimulated muscle contraction. Format: functional, Cavia porcellus, Cardiac atrium.
The target in test [11] is Muscarinic acetylcholine receptor M3 (Cavia porcellus) (UniProt Q8VH26). Put plainly: Agonist activity at muscarinic M3 receptor in guinea pig ileum assessed as inhibition of electrically-stimulated muscle contraction. Format: functional, tissue-based. The method in brief: as §2
Sequence of Muscarinic acetylcholine receptor M3 (Cavia porcellus) (Q8VH26 1-587): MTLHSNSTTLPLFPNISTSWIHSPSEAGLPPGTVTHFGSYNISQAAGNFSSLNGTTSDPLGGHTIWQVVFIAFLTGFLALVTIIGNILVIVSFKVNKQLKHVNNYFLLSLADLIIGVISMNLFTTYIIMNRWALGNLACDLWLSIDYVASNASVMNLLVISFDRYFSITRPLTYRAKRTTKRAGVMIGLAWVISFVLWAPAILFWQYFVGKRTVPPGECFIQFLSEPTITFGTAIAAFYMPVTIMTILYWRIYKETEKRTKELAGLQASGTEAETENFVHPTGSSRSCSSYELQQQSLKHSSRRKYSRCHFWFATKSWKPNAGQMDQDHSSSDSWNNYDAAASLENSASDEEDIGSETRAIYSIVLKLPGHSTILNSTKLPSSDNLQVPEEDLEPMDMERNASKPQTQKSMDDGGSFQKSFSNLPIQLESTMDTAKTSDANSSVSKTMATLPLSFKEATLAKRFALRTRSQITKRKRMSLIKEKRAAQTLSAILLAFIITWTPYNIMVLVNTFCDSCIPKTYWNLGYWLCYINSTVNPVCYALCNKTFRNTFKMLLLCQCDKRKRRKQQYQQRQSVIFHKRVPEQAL
The species entered for test [12] is Cavia porcellus. Description: Antagonist activity at muscarinic M4 receptor in guinea pig lung assessed as effect on muscle contraction up to 10 uM. Format: functional.
For test [13], the species on record is Oryctolagus cuniculus. Put plainly: Agonist activity at muscarinic M1 receptor in New Zealand White rabbit vas deferens assessed as inhibition of electrically-stimulated muscle contraction. Format: functional. The method in brief:
as §1

The species named for test [14] is Cavia porcellus. Description: Intrinsic activity at muscarinic M4 receptor in guinea pig lung assessed as inhibition of electrically-stimulated muscle contraction relative to bathanecol. An outline of the steps:
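Male guinea pig peripheral lung strips (15 × 2 × 2 mm) from lower lobe, 0.3 g resting tension, 37 °C, Krebs-Henseleit with carbogen; 45 min equilibration, isometric contractions. Cumulative agonist concentration-response curves; pD2 by linear regression; intrinsic activity relative to bethanechol maximum; means ± SEM of four to six experiments.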

The species entered for test [15] is Oryctolagus cuniculus. Description: Antagonist activity at muscarinic M1 receptor in New Zealand White rabbit vas deferens assessed as effect on muscle contraction up to 30 uM. Format: functional, tissue-based.
A short description of test [16]: Antagonist activity at muscarinic M4 receptor in guinea pig lung assessed as effect on muscle contraction. Format: functional, Cavia porcellus.
For test [17], the species on record is Cavia porcellus. Put plainly: Antagonist activity at muscarinic M2 receptor in guinea pig atrium assessed as effect on muscle contraction up to 10 uM. Particulars: Cardiac atrium. Format: functional, tissue-based.
Test [18] is filed under the species Cavia porcellus. Particulars: Cardiac atrium.
Test [19] deals with Muscarinic acetylcholine receptor M3 (Cavia porcellus) (UniProt Q8VH26). To be noted: Ileum.
The nature of test [20]: Agonist activity at muscarinic M4 receptor in guinea pig lung assessed as inhibition of electrically-stimulated muscle contraction. Format: functional, Cavia porcellus.
For test [21], the species on record is Cavia porcellus. Description: Selectivity ratio of pD2 for guinea pig muscarinic M3 receptor to pD2 for guinea pig muscarinic M2 receptor.
The nature of test [22]: Selectivity ratio of pD2 for guinea pig muscarinic M3 receptor to pD2 for rabbit M1 receptor.
For test [23], the species on record is Cavia porcellus. Description: Selectivity ratio of pD2 for guinea pig muscarinic M3 receptor to pD2 for guinea pig muscarinic M4 receptor.
For test [24], the species on record is Cavia porcellus. Description: Selectivity ratio of pD2 for guinea pig muscarinic M4 receptor to pD2 for guinea pig muscarinic M3 receptor.

Sequence of Muscarinic acetylcholine receptor M3 (P20309 whole entry): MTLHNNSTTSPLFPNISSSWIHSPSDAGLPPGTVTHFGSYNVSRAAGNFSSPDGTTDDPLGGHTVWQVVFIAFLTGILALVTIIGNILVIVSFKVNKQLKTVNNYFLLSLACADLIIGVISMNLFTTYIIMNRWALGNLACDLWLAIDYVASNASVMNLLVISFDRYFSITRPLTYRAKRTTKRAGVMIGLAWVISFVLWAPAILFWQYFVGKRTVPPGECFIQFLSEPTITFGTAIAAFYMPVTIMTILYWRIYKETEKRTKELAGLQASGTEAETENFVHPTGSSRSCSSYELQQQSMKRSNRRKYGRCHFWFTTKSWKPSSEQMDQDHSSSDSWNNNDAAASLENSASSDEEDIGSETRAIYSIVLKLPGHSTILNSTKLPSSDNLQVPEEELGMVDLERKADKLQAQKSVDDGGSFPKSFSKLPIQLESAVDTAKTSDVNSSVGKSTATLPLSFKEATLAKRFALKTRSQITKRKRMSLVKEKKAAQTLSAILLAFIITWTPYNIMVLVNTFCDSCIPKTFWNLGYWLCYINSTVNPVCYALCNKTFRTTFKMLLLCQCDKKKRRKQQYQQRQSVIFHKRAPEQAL

`C[C@@H]1O[C@H](C[N+](C)(C)C)COC1(C)C.[I-]` (relative stereo): the Ki in [1] is 67.6 µM; in test [2], 60.3 µM; in [3], 32.4 µM; in [4], 57.5 µM; in [5], 52.5 µM. Also, the Intrinsic activity in test [6] stood at 0; in test [8], 0.47; in [9], 0.33. In test [7], the negative-log Kb (pKb) is reported as 4.61. The pD2 worked out at 4.92 in test [10] and 5.12 in [11]. Moreover, the pKb result in [12] was “inactive”.

On to `C[C@H]1OC[C@@H](C[N+](C)(C)C)OC1(C)C.[I-]` (relative stereo), for which the inhibitory constant (Ki) in test [1] was 20 µM; in test [2] it was 27.5 µM; in test [3], 16.2 µM; in test [4], 25.7 µM; in test [5], 32.4 µM. The pD2 entry in test [13] is “inactive”. Also, the Intrinsic activity in [8] was 0.47; in [14], 0. Also, the pD2 in test [11] worked out at 5.25. The pKb entry in [15] is “inactive”. In addition, the pKb in test [16] came to 5.15.

Consider `C[C@H]1O[C@H](C[N+](C)(C)C)COC1(C)C` (relative stereo), for which the inhibition constant Ki is 95.5 µM in test [1]; 72.4 µM in [2]; 46.8 µM in [3]; 87.1 µM in test [4]; 83.2 µM in test [5]. The pD2 entry in test [13] and in [11] was “inactive” each time. The pKb entry in [17], in test [12], in [15], in [18] and in test [19] was “inactive” each time.

Regarding `CC1(C)CO[C@H](C[N+](C)(C)C)CO1.[I-]`, the Ki in test [1] was above 100 µM; in test [2], 95.5 µM; in test [3], 77.6 µM; in test [4], above 100 µM; in test [5], above 100 µM. Further, the pD2 result in test [13] was “inactive”. The Intrinsic activity is 0.68 in [8] and 0.22 in [14]. The pKb entry in test [17] and in test [15] was “inactive” throughout. For the same compound, the pD2 in test [11] was 4.91; in test [20], 4.85.

Take `CC1(C)COC[C@@H](C[N+](C)(C)C)O1.[I-]`: the Ki in [1] is 47.9 µM; in [2], 18.2 µM; in [3], 21.4 µM; in test [4], 44.7 µM; in [5] it was 28.2 µM. In [13], the pD2 entry was “inactive”. In addition, the Intrinsic activity in test [8] was determined as 1.16; in [9], 0.73; in [14], 0.18. Moreover, the figures for the pD2 in test [10], in test [11] and in [20] were 5.03, 6.94 and 4.85, respectively. Also, the pKb result in test [15] is “inactive”. Further, the Selectivity ratio is 81 in test [21], above 275 in [22] and 123 in test [23].

For `C[C@@H]1OC[C@@H](C[N+](C)(C)C)O[C@H]1C.[I-]` (relative stereo), the Ki was 24.5 µM in [1]; 13.8 µM in test [2]; 11 µM in test [3]; 30.9 µM in [4]; 15.5 µM in test [5]. Moreover, the pD2 entry in test [13] is “inactive”. Besides, the Intrinsic activity in test [8] amounted to 0.88; in test [9], 0.8; in test [14], 0.35. Besides, the values for the pD2 in test [10], in test [11] and in test [20] were 4.93, 6.95 and 5.08, respectively. In test [15], the pKb entry is “inactive”. The Selectivity ratio in test [21] stood at 105; in test [24] it was 74.

In general, Ki refers to a measure of affinity in units of concentration, obtained from inhibition or displacement. A higher Ki goes with lower affinity. The term pKb denotes the negative decadic logarithm of the Kb, by convention in mol/L.
